Measurements as given in ChEMBL document CHEMBL1134791, “2- and 3-substituted 1,4-naphthoquinone derivatives as subversive substrates of trypanothione reductase and lipoamide dehydrogenase from Trypanosoma cruzi: synthesis and correlation between redox cycling activities and in vitro cytotoxicity” (J Med Chem, 2001).
pEC50, pIC50: −log10 of the molar value.

How the values were obtained:
Trypanothione reductase = Trypanothione reductase (Trypanosoma cruzi, UniProt P28593); assay: Inhibitory activity against Trypanosoma cruzi trypanothione disulfide reductase, assay in presence of 57 uM T(S)2.
Chain of Trypanothione reductase (P28593 whole entry): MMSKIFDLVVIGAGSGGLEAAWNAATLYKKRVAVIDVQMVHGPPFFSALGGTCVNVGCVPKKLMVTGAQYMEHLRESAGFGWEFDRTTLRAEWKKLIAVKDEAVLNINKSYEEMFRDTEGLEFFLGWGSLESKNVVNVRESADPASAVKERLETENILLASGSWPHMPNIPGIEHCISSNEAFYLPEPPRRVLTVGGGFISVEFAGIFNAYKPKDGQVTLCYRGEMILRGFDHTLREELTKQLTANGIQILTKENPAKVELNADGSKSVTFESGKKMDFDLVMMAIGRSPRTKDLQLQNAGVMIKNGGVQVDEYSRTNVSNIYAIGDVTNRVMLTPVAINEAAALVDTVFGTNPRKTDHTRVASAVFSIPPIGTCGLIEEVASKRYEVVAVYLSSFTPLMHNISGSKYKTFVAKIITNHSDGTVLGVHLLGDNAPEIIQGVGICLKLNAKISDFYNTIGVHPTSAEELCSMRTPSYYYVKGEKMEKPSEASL
Method in brief: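 Assay contained 250 µM NADPH, 57 µM T(S)₂, inhibitor at 0.3–50 µM and 1% DMSO final. Started with enzyme; NADPH loss followed at 340 nm. IC50 in duplicate.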

Trypanosoma cruzi = assay: In vitro antiparasitic activity against Trypanosoma cruzi was tested by sigmoidal regression analysis; assay type: functional; conditions: read-out: ED50 (the source's name)
Method in brief: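 Mouse peritoneal macrophages (female CD1, starch-elicited, harvested 24 h) infected with L. donovani amastigotes (strain MHOM/ET/67/L82, hamster spleen) or T. cruzi Y-strain trypomastigotes (5:1, from MDCK overlay). Infected cells exposed to a 3-fold dilution series in quadruplicate for 5 days (L. donovani) or 3 days (T. cruzi). Giemsa-stained slides scored for % macrophages cleared of amastigotes versus untreated cultures. ED50 by sigmoidal regression.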

Trypanosoma brucei = assay: In vitro antiparasitic activity against Trypanosoma brucei was tested by sigmoidal regression analysis; assay type: functional; conditions: read-out: ED50 (the source's name)
Method in brief: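 T. b. brucei S427 bloodstream trypomastigotes at 2 × 10⁵/mL in HMI-18 medium, in triplicate, with a 3-fold dilution series starting at 30 µM. Incubated 3 days at 37 °C in 5% CO₂. Pentamidine served as positive control. Viability read by tetrazolium colorimetric assay on day 3. ED50 by sigmoidal regression.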

pIC50 (Trypanothione reductase)	pEC50 (Trypanosoma cruzi)	pEC50 (Trypanosoma brucei)	Compound
< 4.30	4.36	< 3.96	CC1=C(CCCCC(=O)O)C(=O)c2ccccc2C1=O
< 4.30	4.77	5.28	CC1=C(CCCCCC(=O)O)C(=O)c2ccccc2C1=O
< 4.30	4.38	< 5.00	CC1=C(CCCCC(=O)O)C(=O)c2c(O)cccc2C1=O
< 4.30	4.49	< 5.48	CC1=C(CCCCCC(=O)O)C(=O)c2c(O)cccc2C1=O
< 4.60	5.43	6.22	CC1=C(CCCNC(=O)OC(C)(C)C)C(=O)c2c(O)cccc2C1=O
< 4.30	< 4.13	4.32	O=C(O)CCCCCC1=C(CCCCCC(=O)O)C(=O)c2ccccc2C1=O
5.60	4.76	< 5.89	CC1=C(CCCCC(=O)NCCCN2CCN(CCCNC(=O)CCCCC3=C(C)C(=O)c4cccc(O)c4C3=O)CC2)C(=O)c2c(O)cccc2C1=O
5.57	4.89	5.31	CC1=C(CCC(=O)NCCCCNCCCNC(=O)CCC2=C(C)C(=O)c3ccccc3C2=O)C(=O)c2ccccc2C1=O
< 4.30	< 4.30	4.67	CN1CCN(CCCNC(=O)CCC2=C(CCC(=O)NCCCN3CCN(C)CC3)C(=O)c3c(O)cccc3C2=O)CC1
< 4.30	4.10	< 4.10	O=C(O)CCCCC1=C(CCCCC(=O)O)C(=O)c2c(O)cccc2C1=O
5.64	4.34	< 5.35	CC1=C(CCCC(=O)NCCCCNCCCNC(=O)CCCC2=C(C)C(=O)c3cccc(O)c3C2=O)C(=O)c2c(O)cccc2C1=O
< 4.30	4.34	< 4.96	CC1=C(CCC(=O)O)C(=O)c2c(O)cccc2C1=O
4.76	< 4.32	4.50	CN1CCN(C(=O)CCCC2=C(CCCC(=O)N3CCN(C)CC3)C(=O)c3c(O)cccc3C2=O)CC1
< 4.24	< 4.90	< 4.90	CC1=C(NCCCC/N=C2/C(=O)c3ccccc3C(O)=C2C)C(=O)c2ccccc2C1=O
< 4.24	< 4.90	< 4.90	CN(C)CCCN1CCN(CC2=C(N3CCN(CCCN(C)C)CC3)C(=O)c3ccccc3C2=O)CC1
4.30	< 4.06	4.28	CC1=C(CCC(=O)N2CCN(C)CC2)C(=O)c2c(O)cccc2C1=O
5.22	< 4.90	–	CC1=C(NCCCN2CCN(CCCN)CC2)C(=O)c2ccccc2C1=O
5.77	5.40	< 5.82	CC1=C(CCCCC(=O)NCCCCNCCCNC(=O)CCCCC2=C(C)C(=O)c3cccc(O)c3C2=O)C(=O)c2c(O)cccc2C1=O
< 4.60	4.88	5.60	CC1=C(CCCCCNC(=O)OC(C)(C)C)C(=O)c2c(O)cccc2C1=O
5.70	4.33	< 5.34	CC1=C(CCCC(=O)NCCCNCCCNC(=O)CCCC2=C(C)C(=O)c3cccc(O)c3C2=O)C(=O)c2c(O)cccc2C1=O

pIC50 (Trypanothione reductase)	pEC50 (Trypanosoma cruzi)	pEC50 (Trypanosoma brucei)	Compound
< 4.24	< 5.21	< 4.90	CC1=C(O)c2ccccc2C(=O)/C1=N\CCCN1CCN(C)CC1
5.80	4.61	6.52	CC1=C(CCCCCC(=O)NCCCCNCCCNC(=O)CCCCCC2=C(C)C(=O)c3cccc(O)c3C2=O)C(=O)c2c(O)cccc2C1=O
5.80	4.94	< 5.89	CC1=C(CCCCCC(=O)NCCCN2CCN(CCCNC(=O)CCCCCC3=C(C)C(=O)c4cccc(O)c4C3=O)CC2)C(=O)c2c(O)cccc2C1=O
< 4.30	< 3.96	4.11	CC1=C(CCCC(=O)O)C(=O)c2c(O)cccc2C1=O
4.49	4.30	4.64	CC1=C(CCCC(=O)NCCCN2CCN(C)CC2)C(=O)c2c(O)cccc2C1=O
< 4.60	5.15	5.85	CC1=C(CCCCNC(=O)OC(C)(C)C)C(=O)c2c(O)cccc2C1=O
–	4.57	5.04	CC1=C(CCCC(=O)N2CCN(C)CC2)C(=O)c2ccccc2C1=O
< 4.30	5.37	5.57	CC1=C(CCCCCNC(=O)OC(C)(C)C)C(=O)c2ccccc2C1=O
5.85	5.05	5.36	CC1=C(CCCCC(=O)NCCCCNCCCNC(=O)CCCCC2=C(C)C(=O)c3ccccc3C2=O)C(=O)c2ccccc2C1=O
4.73	4.35	4.82	CC1=C(CCCCC(=O)NCCCNCCCNC(=O)CCCCC2=C(C)C(=O)c3ccccc3C2=O)C(=O)c2ccccc2C1=O
< 4.30	< 4.06	4.21	O=C(O)CCCC1=C(CCCC(=O)O)C(=O)c2c(O)cccc2C1=O
< 4.30	< 4.52	< 4.52	CC1=C(CCC(=O)O)C(=O)c2ccccc2C1=O
5.21	< 4.34	< 4.82	CN1CCN(CCCNC(=O)CCCCC2=C(CCCCC(=O)NCCCN3CCN(C)CC3)C(=O)c3c(O)cccc3C2=O)CC1
4.92	< 4.90	< 4.90	CC1=C(NCCCNCCCN)C(=O)c2ccccc2C1=O
< 4.30	5.02	6.05	CC1=C(CCNC(=O)OC(C)(C)C)C(=O)c2ccccc2C1=O
< 4.30	4.86	< 5.52	CC1=C(CCCNC(=O)OC(C)(C)C)C(=O)c2ccccc2C1=O
< 4.60	4.98	< 5.52	CC1=C(CCCCNC(=O)OC(C)(C)C)C(=O)c2ccccc2C1=O
4.38	< 4.08	4.28	CC1=C(CCCC(=O)N2CCN(C)CC2)C(=O)c2c(O)cccc2C1=O
< 4.30	< 4.03	4.23	O=C(O)CCC1=C(CCC(=O)O)C(=O)c2c(O)cccc2C1=O
5.72	4.89	5.77	CC1=C(CCC(=O)NCCCNCCCNC(=O)CCC2=C(C)C(=O)c3cccc(O)c3C2=O)C(=O)c2c(O)cccc2C1=O

pIC50 (Trypanothione reductase)	pEC50 (Trypanosoma cruzi)	pEC50 (Trypanosoma brucei)	Compound
5.60	4.90	< 5.82	CC1=C(CCCCCC(=O)NCCCNCCCNC(=O)CCCCCC2=C(C)C(=O)c3ccccc3C2=O)C(=O)c2ccccc2C1=O
5.64	4.55	5.47	CC1=C(CCCC(=O)NCCCN2CCN(CCCNC(=O)CCCC3=C(C)C(=O)c4cccc(O)c4C3=O)CC2)C(=O)c2c(O)cccc2C1=O
< 4.24	< 4.90	< 4.90	CC1=C(N2CCN(CCCN(C)C)CC2)C(=O)c2ccccc2C1=O
5.40	< 4.32	4.58	CC1=C(CCCC(=O)NCCCCNCCCNC(=O)CCCC2=C(C)C(=O)c3ccccc3C2=O)C(=O)c2ccccc2C1=O
< 4.60	5.46	6.22	CC1=C(CCNC(=O)OC(C)(C)C)C(=O)c2c(O)cccc2C1=O
5.30	4.33	5.35	CC1=C(CCC(=O)NCCCNCCCNC(=O)CCC2=C(C)C(=O)c3ccccc3C2=O)C(=O)c2ccccc2C1=O
5.70	5.52	< 5.85	CC1=C(CCCCCC(=O)NCCCNCCCNC(=O)CCCCCC2=C(C)C(=O)c3cccc(O)c3C2=O)C(=O)c2c(O)cccc2C1=O
5.54	4.34	4.86	CC1=C(CCC(=O)NCCCCNCCCNC(=O)CCC2=C(C)C(=O)c3cccc(O)c3C2=O)C(=O)c2c(O)cccc2C1=O
< 4.30	–	–	CC1=C(CCCC(=O)O)C(=O)c2ccccc2C1=O
5.51	4.96	5.24	CC1=C(CCCCCC(=O)NCCCN2CCN(CCCNC(=O)CCCCCC3=C(C)C(=O)c4ccccc4C3=O)CC2)C(=O)c2ccccc2C1=O
< 4.30	< 4.21	4.65	CN1CCN(C(=O)CCC2=C(CCC(=O)N3CCN(C)CC3)C(=O)c3c(O)cccc3C2=O)CC1
5.77	5.40	5.59	CC1=C(CCCCCC(=O)NCCCCNCCCNC(=O)CCCCCC2=C(C)C(=O)c3ccccc3C2=O)C(=O)c2ccccc2C1=O
5.35	4.89	4.86	CC1=C(CCCC(=O)NCCCN2CCN(CCCNC(=O)CCCC3=C(C)C(=O)c4ccccc4C3=O)CC2)C(=O)c2ccccc2C1=O
5.95	4.59	5.14	CC1=C(CCCCC(=O)NCCCN2CCN(CCCNC(=O)CCCCC3=C(C)C(=O)c4ccccc4C3=O)CC2)C(=O)c2ccccc2C1=O
5.43	4.40	5.49	CC1=C(CCC(=O)NCCCN2CCN(CCCNC(=O)CCC3=C(C)C(=O)c4ccccc4C3=O)CC2)C(=O)c2ccccc2C1=O
< 4.30	4.15	5.02	CC1=C(CCC(=O)N2CCN(C)CC2)C(=O)c2ccccc2C1=O
6.35	5.37	5.96	CC1=C(CCCCC(=O)NCCCNCCCNC(=O)CCCCC2=C(C)C(=O)c3cccc(O)c3C2=O)C(=O)c2c(O)cccc2C1=O
< 4.24	< 4.90	< 4.90	CC1=C(NCCCCN)C(=O)c2c(O)cccc2C1=O
4.36	< 4.12	4.34	CC1=C(CCCC(=O)NCCCN2CCN(C)CC2)C(=O)c2ccccc2C1=O
